# Screening data (PubChem)
# Shown is part of a subset that was picked to be rich in hits.
# KSHV LANA nucl: inhibitors of KSHV LANA binding to nucleosomes. FITC-LANA1-23 / chicken nucleosome fluorescence polarization; active compounds read low. 51,000 tested, 0.3% active. AID 720717. z-score (test concentration not listed);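 active = both repeat wells score below -2 in polarization z-score versus plate sample wells, excluding overly bright wells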
#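 test system = FITC-LANA peptide and chicken nucleosomes | amount = 240 nM purified chicken nucleosomes (480 nM peptide binding sites), final | reagent = 50 nM FITC-LANA1-23 probe | medium = TEN-BT buffer, pH 7.5 | doses = single compound addition by pin transfer, 100 nL per well | timing = 10–45 min, room temperature | detection = fluorescence polarization | repeats = duplicate plates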
# Ab BasE inh: inhibitors of Acinetobacter baumannii siderophore enzyme BasE; purified BasE, fluorescence polarization binding displacement; inhibition, % (test concentration not listed); 84,000 tested, 0.1% active; AID 485350; in the data active = inhibition above about 25%, passing the limit was not always enough;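 also: 0% = negative plate control signal and 100% = positive plate control signal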
# * marks the source's active call; other numbers are inactive results; x = not tested or not shown; ! = repeats disagree.
SMILES,KSHV LANA nucl,Ab BasE inh
CCc1cc(=O)oc2c(CN(C)C)c(O)c(Cl)cc12,-1.7,0
NC(=O)Cn1cnc2ccccc21,0.14,1
COc1ccc(N/C(C)=C/C(=O)c2ccccc2)cc1,-0.32,0
O=C(C[n+]1ccc(/C=N/O)cc1)Nc1ccc(C(=O)O)cc1,-0.21,-1
O=C(CSc1ncc(CO)n1Cc1ccc(Cl)cc1)N1CCN(c2ccccc2)CC1,-0.92,2
N#C/C(=C/c1ccc(O)c(O)c1)C(=O)OC/C=C/c1ccccc1,1.3,0
O=C(NNc1c(Cl)cc(Cl)cc1Cl)c1ccc(=O)[nH]n1,x,1
CCCCCCn1c(=O)[nH]c2nc3cc(N)c(C)cc3nc2c1=O,x,12
O=C(Cn1cnc2ccccc21)OCc1ccc(Br)cc1,x,27*
CC(=O)OCCNc1cc(Cl)c2noc3c2c1C(=O)c1ccccc1-3,-3.7*,8
COc1cccc(N2CCN(C(=O)c3nn(C)c4c3COc3ccccc3-4)CC2)c1,-2.3*,3
NNC(=O)c1ccc[nH]1,0.57,5
O=C(O)CSc1nnc2n1-c1ccc(Cl)cc1NN2,-5.6*,28
Oc1ccc(Br)c2cccnc12,1,57*
Cc1cc(C(=O)NCC(C)c2ccccc2)n[nH]1 (stereo unspecified),-2.2*,0
Oc1ccc(Cl)c2cccnc12,-0.12,-1
COc1ccc(S(=O)(=O)NNC(N)=S)cc1,0.26,-1
O=C(Oc1cccc2cccnc12)c1ccccc1,-0.04,2
CC1N(C)c2cc(NC(=O)c3ccco3)c(P(=O)(Nc3cccc(C(F)(F)F)c3)N3CCOCC3)cc2C1(C)C (stereo unspecified),x,0
CCN(CC)C(=O)CSc1n[nH]c(=S)s1,x,0
CC(C)c1nc2ccc(N)cc2s1,0.51,3
Cc1ccc2nc(CC(=O)O)[nH]c2c1,0.1,2
Cc1c(-n2c(-c3ccccc3Br)n[nH]c2=S)c(=O)n(-c2ccccc2)n1C,x,2
Cn1nccc1C(N)c1ccccc1 (stereo unspecified),-0.53,26*
Cc1noc(C)c1CSc1ccccc1C(=O)Nc1nc(SCc2ccc(Cl)cc2)n[nH]1,x,-2
SMILES,KSHV LANA nucl,Ab BasE inh
CCCN1CC=C2C(C#N)=C(N)C(C#N)(C#N)C(c3ccc(F)cc3F)C2C1 (stereo unspecified),-4.5*,31
Brc1ccc2cc(Oc3cnccn3)ccc2c1,x,2
Cn1c(SCc2ccccc2Cl)nnc1-c1oc2nc(-c3ccccc3)cc(-c3ccco3)c2c1N,-0.26,-7
C=CCN1CN(CC=C)CN(CC=C)C1,-0.78,2
Cc1ccccc1NC(=O)NC(C)(C)CC(C)(C)C,-0.068,1
O=C1CN(C(=O)CC2c3ccccc3-c3ccccc32)CC(=O)N1,-0.66,43*
COc1ccccc1C1C=C(c2cccnc2)Nc2nc3ccccc3n21 (stereo unspecified),-4.8*,29
COc1ccc(-c2csc(-n3[nH]c(C)c(C(c4ccc(Cl)cc4)C(C#N)C(N)=O)c3=O)n2)cc1 (stereo unspecified),-0.008,35*
CC(=O)[C@]1(O)Cc2c(O)c3c(c(O)c2[C@@H](O[C@H]2C[C@H](N)[C@H](O)[C@H](C)O2)C1)C(=O)c1ccccc1C3=O,-10*!,x
NC(=O)C1CN(C(=O)Cc2ccc3c(c2)CCC3)c2ccccc2O1 (stereo unspecified),x,1
O=C(CCc1nc2ccccc2c(=O)[nH]1)Nc1ccc2c(c1)CCC2,x,28*
C/C(Cn1nnc2ccccc21)=N/OC(=O)c1c(F)cccc1F,0.5,53*
O=C(Oc1cccc2cccnc12)c1cc(C(F)(F)F)cc(C(F)(F)F)c1,x,42*
Cn1c(-c2oc3nc(-c4ccccc4)cc(-c4ccco4)c3c2N)n[nH]c1=S,-2.3*,3
CCCNC(=O)C12CC3CC(CC(C3)C1)C2,-1.1,2
CC1(C)Cc2nc3sc4c(NCCO)ncnc4c3cc2CO1,0.33,0
COc1cc(/C=N/NC(=O)c2cc(C3CC3)[nH]n2)ccc1O,0.33,49*
CCn1c(SC(C)C#N)nnc1-c1cccs1 (stereo unspecified),x,1
COc1ccc2c(C)cc(SCc3cn4ccsc4n3)nc2c1,x,-2
CC(Cn1nnc2ccccc21)C(=O)O (stereo unspecified),x,4
Cn1cccc1/C=C1/SC(=S)N(c2ccc(C(=O)O)cc2)C1=O,-0.2,-37
COc1cccc2c1C(=O)c1c(O)c3c(c(O)c1C2=O)C[C@@](O)(C(=O)CO)C[C@@H]3O[C@H]1C[C@H](N)[C@@H](O)[C@H](C)O1,-11,x
OCc1cc(Br)cc(CO)c1O,x,-21
